Test results published in ChEMBL document CHEMBL4715925, “Sulfamoylbenzamide-based Capsid Assembly Modulators for Selective Inhibition of Hepatitis B Viral Replication” (ACS Med Chem Lett, 2021).
Blank lines part the entries; values can stand above or below the compound they belong to. Calls of active or inactive are those of the source. The rule behind the calls is not given here.

Experiments:
Hepatitis B virus [1] = assay: Antiviral activity against Hepatitis B genotype D virus infected in HepG2 2.2.15 cells assessed as inhibition of viral DNA incubated for 5 days by qPCR analysis; format: functional, cell-based; details: HepG2 2.2.15, 120 h
Procedure, shortened: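 HepG2.2.15 cells were incubated with compound for 5 days. HBV DNA was then purified from the culture supernatant and quantified by real-time PCR.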

[2] = Cytotoxicity against human HepG2 2.2.15 cells assessed as reduction in cell viability incubated for 5 days by MTT assay; format: cell-based; details: time 5 day
Procedure, shortened: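 HepG2.2.15 cells were incubated with compound, then cell viability was measured. Mean ± SD of three independent experiments.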

[3] = Selectivity index, ratio of CC50 for human […] cells to EC50 for Hepatitis B virus; format: toxicity; details: read-out: Ratio CC50/EC50
Cytochrome P450 1A2 = target: T1, Cytochrome P450 1A2 (Homo sapiens, UniProt P05177); assay: Inhibition of human liver microsome CYP1A2 using phenacetin as substrate incubated for 20 mins by LC-MS/MS with HPLC analysis; format: ADME, microsomes
T1 sequence (P05177 whole entry): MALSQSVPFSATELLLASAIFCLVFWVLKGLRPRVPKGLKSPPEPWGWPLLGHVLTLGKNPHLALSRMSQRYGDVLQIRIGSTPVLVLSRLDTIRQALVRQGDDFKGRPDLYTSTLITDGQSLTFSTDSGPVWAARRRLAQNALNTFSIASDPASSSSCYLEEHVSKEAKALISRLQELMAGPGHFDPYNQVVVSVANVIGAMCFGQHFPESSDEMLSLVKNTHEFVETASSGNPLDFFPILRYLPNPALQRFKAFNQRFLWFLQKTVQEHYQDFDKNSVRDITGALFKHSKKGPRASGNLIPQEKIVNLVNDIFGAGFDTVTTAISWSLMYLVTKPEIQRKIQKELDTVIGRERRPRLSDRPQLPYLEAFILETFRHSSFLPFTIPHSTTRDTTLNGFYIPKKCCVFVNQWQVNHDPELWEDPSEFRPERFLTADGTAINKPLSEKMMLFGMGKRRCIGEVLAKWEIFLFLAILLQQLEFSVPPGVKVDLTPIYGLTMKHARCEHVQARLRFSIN
Procedure, shortened: (§1)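 Cocktail-substrate assay in human liver microsomes; IC50 reported for CYP1A2, 2C9, 2C19, 2D6 and 3A4. n = 3, mean ± SD.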

Cytochrome P450 2C9 = Cytochrome P450 2C9 (Homo sapiens, UniProt P11712); assay: Inhibition of human liver microsome CYP2C9 using tolbutamide as substrate incubated for 20 mins by LC-MS/MS with HPLC analysis; format: ADME, microsomes; procedure, shortened: as §1
Sequence of Cytochrome P450 2C9 (P11712 whole entry): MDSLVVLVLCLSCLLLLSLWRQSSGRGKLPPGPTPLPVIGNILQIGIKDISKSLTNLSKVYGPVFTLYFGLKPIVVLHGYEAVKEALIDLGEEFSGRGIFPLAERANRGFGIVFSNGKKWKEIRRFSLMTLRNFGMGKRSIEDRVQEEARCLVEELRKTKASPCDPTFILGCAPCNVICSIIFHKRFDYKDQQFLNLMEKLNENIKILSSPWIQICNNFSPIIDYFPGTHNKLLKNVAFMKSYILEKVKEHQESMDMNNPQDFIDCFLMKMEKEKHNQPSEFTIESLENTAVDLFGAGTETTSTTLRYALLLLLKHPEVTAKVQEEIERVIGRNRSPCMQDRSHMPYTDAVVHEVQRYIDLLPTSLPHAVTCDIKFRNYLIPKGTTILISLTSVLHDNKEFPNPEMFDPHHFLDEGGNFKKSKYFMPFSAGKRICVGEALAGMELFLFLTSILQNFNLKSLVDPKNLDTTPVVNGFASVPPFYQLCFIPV

Cytochrome P450 2C19 = Cytochrome P450 2C19 (Homo sapiens, UniProt P33261); assay: Inhibition of human liver microsome CYP2C19 using S-mephenytoin as substrate incubated for 20 mins by LC-MS/MS with HPLC analysis; format: ADME, microsomes; procedure, shortened: as §1
Sequence of Cytochrome P450 2C19 (P33261 whole entry): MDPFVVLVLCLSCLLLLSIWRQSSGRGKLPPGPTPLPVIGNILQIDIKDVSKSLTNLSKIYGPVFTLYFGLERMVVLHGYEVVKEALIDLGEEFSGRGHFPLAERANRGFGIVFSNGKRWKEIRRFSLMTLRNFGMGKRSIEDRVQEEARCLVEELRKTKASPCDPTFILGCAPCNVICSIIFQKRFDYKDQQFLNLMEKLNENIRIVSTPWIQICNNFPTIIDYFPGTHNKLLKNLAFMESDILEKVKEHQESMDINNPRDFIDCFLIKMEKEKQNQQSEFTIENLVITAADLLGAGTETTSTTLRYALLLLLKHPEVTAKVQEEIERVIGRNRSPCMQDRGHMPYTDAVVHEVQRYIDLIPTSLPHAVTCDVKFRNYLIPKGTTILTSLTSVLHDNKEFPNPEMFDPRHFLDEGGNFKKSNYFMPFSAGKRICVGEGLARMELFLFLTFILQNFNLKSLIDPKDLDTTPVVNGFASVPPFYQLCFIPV

Cytochrome P450 2D6 = Cytochrome P450 2D6 (Homo sapiens, UniProt P10635); assay: Inhibition of human liver microsome CYP2D6 using dextromethorphan as substrate incubated for 20 mins by LC-MS/MS with HPLC analysis; format: ADME, microsomes; procedure, shortened: as §1
Sequence of Cytochrome P450 2D6 (P10635 whole entry): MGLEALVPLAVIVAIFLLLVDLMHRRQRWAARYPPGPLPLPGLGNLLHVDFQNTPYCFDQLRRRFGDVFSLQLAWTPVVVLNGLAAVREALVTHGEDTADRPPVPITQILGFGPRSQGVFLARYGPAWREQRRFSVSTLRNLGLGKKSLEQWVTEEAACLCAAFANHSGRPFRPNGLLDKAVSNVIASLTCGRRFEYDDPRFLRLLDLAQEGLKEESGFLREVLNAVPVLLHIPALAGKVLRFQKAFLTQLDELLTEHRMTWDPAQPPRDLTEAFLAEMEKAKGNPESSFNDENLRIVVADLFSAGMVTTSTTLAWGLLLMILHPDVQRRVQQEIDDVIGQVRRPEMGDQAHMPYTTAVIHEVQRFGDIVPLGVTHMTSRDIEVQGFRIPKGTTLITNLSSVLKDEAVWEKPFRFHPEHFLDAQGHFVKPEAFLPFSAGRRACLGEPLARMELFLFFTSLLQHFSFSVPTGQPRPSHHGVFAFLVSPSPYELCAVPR

Cytochrome P450 3A4 = Cytochrome P450 3A4 (Homo sapiens, UniProt P08684); assay: Inhibition of human liver microsome CYP3A4 using […] as substrate incubated for 20 mins by LC-MS/MS with HPLC analysis; format: ADME, microsomes; procedure, shortened: as §1
Sequence of Cytochrome P450 3A4 (P08684 whole entry): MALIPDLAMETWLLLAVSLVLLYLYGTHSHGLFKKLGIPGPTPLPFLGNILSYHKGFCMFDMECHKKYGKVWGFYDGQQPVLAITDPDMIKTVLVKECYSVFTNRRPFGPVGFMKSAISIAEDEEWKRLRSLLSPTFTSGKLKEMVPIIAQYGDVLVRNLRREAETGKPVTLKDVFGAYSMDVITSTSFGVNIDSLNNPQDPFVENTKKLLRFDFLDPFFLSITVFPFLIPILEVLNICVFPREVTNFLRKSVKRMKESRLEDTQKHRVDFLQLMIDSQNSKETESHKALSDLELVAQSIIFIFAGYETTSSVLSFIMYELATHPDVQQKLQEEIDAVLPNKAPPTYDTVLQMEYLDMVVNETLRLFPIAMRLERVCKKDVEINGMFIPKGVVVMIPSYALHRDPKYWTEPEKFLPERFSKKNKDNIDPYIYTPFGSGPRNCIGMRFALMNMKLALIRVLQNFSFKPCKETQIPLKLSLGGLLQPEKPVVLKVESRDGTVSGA

[4] = target: Voltage-gated inwardly rectifying potassium channel KCNH2 (Homo sapiens, UniProt Q12809); assay: Inhibition of human ERG by fluorescence polarization assay
Sequence of Voltage-gated inwardly rectifying potassium channel KCNH2 (Q12809 whole entry): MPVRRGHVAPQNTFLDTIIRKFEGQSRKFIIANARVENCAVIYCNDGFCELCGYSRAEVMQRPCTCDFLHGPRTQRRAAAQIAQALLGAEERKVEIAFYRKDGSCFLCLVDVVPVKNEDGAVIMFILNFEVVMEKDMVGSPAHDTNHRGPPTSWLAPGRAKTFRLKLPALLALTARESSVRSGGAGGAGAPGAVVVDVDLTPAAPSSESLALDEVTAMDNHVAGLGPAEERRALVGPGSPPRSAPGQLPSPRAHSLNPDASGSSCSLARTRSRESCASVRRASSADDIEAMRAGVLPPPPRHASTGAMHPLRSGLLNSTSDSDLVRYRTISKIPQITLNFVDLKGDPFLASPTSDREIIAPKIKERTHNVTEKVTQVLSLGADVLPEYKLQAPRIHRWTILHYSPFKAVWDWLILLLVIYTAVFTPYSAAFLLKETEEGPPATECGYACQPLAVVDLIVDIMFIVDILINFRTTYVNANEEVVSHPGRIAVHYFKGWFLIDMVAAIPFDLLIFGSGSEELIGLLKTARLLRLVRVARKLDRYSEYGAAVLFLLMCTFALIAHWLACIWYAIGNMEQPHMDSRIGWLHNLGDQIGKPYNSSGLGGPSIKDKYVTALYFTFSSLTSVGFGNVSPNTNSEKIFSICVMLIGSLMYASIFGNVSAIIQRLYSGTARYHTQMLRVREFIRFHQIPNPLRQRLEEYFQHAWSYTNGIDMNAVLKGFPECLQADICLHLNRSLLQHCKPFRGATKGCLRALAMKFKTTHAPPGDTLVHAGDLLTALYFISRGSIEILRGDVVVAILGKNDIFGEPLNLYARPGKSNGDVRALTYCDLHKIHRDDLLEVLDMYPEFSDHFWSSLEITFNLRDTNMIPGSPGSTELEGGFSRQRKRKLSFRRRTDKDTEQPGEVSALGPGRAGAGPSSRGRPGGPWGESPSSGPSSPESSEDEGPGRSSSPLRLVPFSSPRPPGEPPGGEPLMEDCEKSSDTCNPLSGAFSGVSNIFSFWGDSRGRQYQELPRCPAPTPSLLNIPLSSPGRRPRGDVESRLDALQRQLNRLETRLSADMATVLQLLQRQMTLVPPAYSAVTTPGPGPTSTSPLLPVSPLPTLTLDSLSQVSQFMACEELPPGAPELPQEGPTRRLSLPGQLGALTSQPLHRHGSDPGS

[5] = Metabolic stability in rat liver microsomes assessed as compound remaining at 1 uM incubated for 30 mins by LC-MS/MS analysis; format: ADME, Microsome; details: read-out: Stabilty
Procedure, shortened: (§2)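 Phase-I stability in rat or human liver microsomes, given as % remaining after 30 min, with half-life also derived. n = 3, mean ± SD.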

[6] = Metabolic stability in human liver microsomes assessed as compound remaining at 1 uM incubated for 30 mins by LC-MS/MS analysis; format: ADME, Microsome; details: read-out: Stabilty; procedure, shortened: as §2
[7] = Metabolic stability in rat liver microsomes assessed as half life at 1 uM incubated for 30 mins by LC-MS/MS analysis; format: ADME, Microsome; procedure, shortened: as §2
[8] = Metabolic stability in human liver microsomes assessed as half life at 1 uM incubated for 30 mins by LC-MS/MS analysis; format: ADME, Microsome; procedure, shortened: as §2
[9] = Stability in rat plasma assessed as compound remaining at 5 uM incubated for 4 hrs by LC-MS/MS analysis; format: ADME, cell-free; details: read-out: Stabilty
Procedure, shortened: (§3)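 Incubated in rat or human plasma at 37 °C for 4 h; result is % compound remaining. n = 3, mean ± SD.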

[10] = Stability in human plasma assessed as compound remaining at 5 uM incubated for 4 hrs by LC-MS/MS analysis; format: ADME, cell-free; details: read-out: Stabilty; procedure, shortened: as §3
[11] = Protein binding in rat plasma at 5 uM incubated for 4 hrs by LC-MS/MS analysis; format: ADME, cell-free; details: read-out: PPB (converted)
[12] = Protein binding in human plasma at 5 uM incubated for 4 hrs by LC-MS/MS analysis; format: ADME, cell-free; details: read-out: PPB (converted)
[13] = Half life in Sprague-Dawley rat at 5 mg/kg, iv by LC-MS/MS analysis; format: ADME, organism-based; details: in vivo
Procedure, shortened: (§4)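 Male SD rats, 5 mg/kg given i.v. or p.o.; plasma concentration–time courses followed. Parameters: Tmax, Cmax, terminal T1/2, AUClast, AUC to infinity, total plasma clearance, Vss, oral bioavailability (Ft). Values are mean ± SD of at least three independent experiments.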

[14] = AUClast in Sprague-Dawley rat at 5 mg/kg, iv by LC-MS/MS analysis; format: ADME, organism-based; parameters: route intravenous, time 0 - last, dose 5 mg/kg; details: in vivo; procedure, shortened: as §4
[15] = AUC (0 to infinity) in Sprague-Dawley rat at 5 mg/kg, iv by LC-MS/MS analysis; format: ADME, organism-based; parameters: time infinity, route intravenous, dose 5 mg/kg; details: in vivo; procedure, shortened: as §4
[16] = Clearance in Sprague-Dawley rat at 5 mg/kg, iv by LC-MS/MS analysis; format: ADME, organism-based; details: in vivo; procedure, shortened: as §4
[17] = Volume of distribution at steady state in Sprague-Dawley rat at 5 mg/kg, iv by LC-MS/MS analysis; format: ADME, organism-based; details: in vivo, read-out: Vdss; procedure, shortened: as §4
[18] = Tmax in Sprague-Dawley rat at 5 mg/kg, po by LC-MS/MS analysis; format: ADME, organism-based; details: in vivo; procedure, shortened: as §4
[19] = Cmax in Sprague-Dawley rat at 5 mg/kg, po by LC-MS/MS analysis; format: ADME, organism-based; parameters: route oral, dose 5 mg/kg; details: in vivo; procedure, shortened: as §4
[20] = Half life in Sprague-Dawley rat at 5 mg/kg, po by LC-MS/MS analysis; format: ADME, organism-based; details: in vivo; procedure, shortened: as §4
[21] = AUClast in Sprague-Dawley rat at 5 mg/kg, po by LC-MS/MS analysis; format: ADME, organism-based; parameters: time 0 - last, route oral, dose 5 mg/kg; details: in vivo; procedure, shortened: as §4
[22] = AUC (0 to infinity) in Sprague-Dawley rat at 5 mg/kg, po by LC-MS/MS analysis; format: ADME, organism-based; parameters: time infinity, route oral, dose 5 mg/kg; details: in vivo; procedure, shortened: as §4
[23] = Oral bioavailability in Sprague-Dawley rat at 5 mg/kg by LC-MS/MS analysis; format: ADME, organism-based; details: in vivo; procedure, shortened: as §4
Hepatitis B virus [24] = assay: Induction of recombinant Hepatitis B virus HBc (1-149)-His protein self-assembly expressed in Escherichia coli BL21 (DE3) at 30 uM by TEM analysis relative to control; details: filed as modulator, time 3-5 day, TDE = time-dependent effect
Hepatitis B virus [25] = assay: Induction of recombinant Hepatitis B virus HBc (1-149)-His protein self-assembly expressed in Escherichia coli BL21 (DE3) assessed as long rod-shaped particles at 30 uM after 3 to 5 days of incubation by TEM analysis relative to control; details: filed as modulator, time 3-5 day
Hepatitis B virus [26] = assay: Induction of recombinant Hepatitis B virus HBc (1-149)-His protein self-assembly expressed in Escherichia coli BL21 (DE3) assessed as longer tubular shaped particles at 30 uM after 3 to 5 days of incubation by TEM analysis relative to control; details: filed as modulator, time 3-5 day
Hepatitis B virus [27] = assay: Induction of recombinant Hepatitis B virus HBc (1-149)-His protein self-assembly expressed in Escherichia coli BL21 (DE3) assessed as short rod-shaped particles at 30 uM after 12 hrs of incubation by TEM analysis relative to control; details: filed as modulator
Hepatitis B virus [28] = assay: Induction of recombinant Hepatitis B virus HBc (1-149)-His protein self-assembly expressed in Escherichia coli BL21 (DE3) assessed as spherical shaped particles at 30 uM after 12 hrs of incubation by TEM analysis relative to control; details: filed as modulator

EC50 (Hepatitis B virus [1]): 0.29 µM | IC50 (Cytochrome P450 1A2): 45.5 µM | IC50 (Cytochrome P450 2C9): 25.2 µM | IC50 (Cytochrome P450 2C19): 19 µM | IC50 (Cytochrome P450 2D6): 26.7 µM | IC50 (Cytochrome P450 3A4): 20.8 µM | remaining at 0.5 h, 1 µM [5]: 54.1% | remaining at 0.5 h, 1 µM [6]: 40.5% | half-life at 1 µM [7]: 0.488 h | half-life at 1 µM [8]: 0.51 h | remaining at 4 h, 5 µM [9]: 99.6% | remaining at 4 h, 5 µM [10]: 100% | fraction unbound at 4 h, 5 µM [11]: 0.108 | fraction unbound at 4 h, 5 µM [12]: 0.029 | half-life [13]: 2.55 h | AUC(0-t) [14]: 2310 ng·h/mL | AUC(0-inf) [15]: 2330 ng·h/mL | clearance [16]: 36 mL/min/kg | Vd [17]: 3.59 L/kg | Tmax [18]: 1.33 h | Cmax [19]: 280 ng/mL | half-life [20]: 5.16 h | AUC(0-t) [21]: 1150 ng·h/mL | AUC(0-inf) [22]: 1230 ng·h/mL | bioavailability [23]: 49.9%
Compound: Nc1cc(F)c(S(=O)(=O)N2CCC(O)CC2)cc1C(=O)Nc1ccc(F)c(C(F)F)c1
CC50 at 120 h [2]: 47.5 µM | selectivity ratio [3]: 164 | IC50 [4]: > 10 µM

EC50 (Hepatitis B virus [1]): 2.18 µM
Compound: Nc1cc(F)c(S(=O)(=O)N2CCC(O)CC2)cc1C(=O)Nc1ccc(Cl)c(F)c1
CC50 at 120 h [2]: 20.3 µM | selectivity ratio [3]: 9.3

EC50 (Hepatitis B virus [1]): > 3.3 µM
Compound: Nc1cc(F)c(S(=O)(=O)N2CCC(O)CC2)cc1C(=O)Nc1ccc(Cl)c(C(F)F)c1
CC50 at 120 h [2]: 30.1 µM

EC50 (Hepatitis B virus [1]): 2.07 µM
Compound: Nc1cc(F)c(S(=O)(=O)N2CCC(O)CC2)cc1C(=O)Nc1ccc(Cl)c(Cl)c1
CC50 at 120 h [2]: 20.4 µM | selectivity ratio [3]: 9.9

EC50 (Hepatitis B virus [1]): 0.3 µM | inhibition (Hepatitis B virus [24]): Tde | IC50 (Cytochrome P450 1A2): > 100 µM | IC50 (Cytochrome P450 2C9): 25 µM | IC50 (Cytochrome P450 2C19): 18.3 µM | IC50 (Cytochrome P450 2D6): 29.3 µM | IC50 (Cytochrome P450 3A4): 41 µM | remaining at 0.5 h, 1 µM [5]: 67.9% | remaining at 0.5 h, 1 µM [6]: 68.1% | half-life at 1 µM [7]: 0.867 h | half-life at 1 µM [8]: 1.24 h | remaining at 4 h, 5 µM [9]: 84.6% | remaining at 4 h, 5 µM [10]: 93.6% | fraction unbound at 4 h, 5 µM [11]: 0.073 | fraction unbound at 4 h, 5 µM [12]: 0.035 | half-life [13]: 1.22 h | AUC(0-t) [14]: 2450 ng·h/mL | AUC(0-inf) [15]: 2500 ng·h/mL | clearance [16]: 34.2 mL/min/kg | Vd [17]: 2.88 L/kg | Tmax [18]: 1.67 h | Cmax [19]: 480 ng/mL | half-life [20]: 3.84 h | AUC(0-t) [21]: 2080 ng·h/mL | AUC(0-inf) [22]: 2100 ng·h/mL | bioavailability [23]: 84.2% | Activity (Hepatitis B virus [25]): Active | Activity (Hepatitis B virus [26]): Active | Activity (Hepatitis B virus [27]): Active | Activity (Hepatitis B virus [28]): Active
Compound: Nc1cc(F)c(S(=O)(=O)N2CCC(O)CC2)cc1C(=O)Nc1ccc(F)c(F)c1
CC50 at 120 h [2]: 16 µM | selectivity ratio [3]: 53.3 | IC50 [4]: 50 µM

EC50 (Hepatitis B virus [1]): > 3.3 µM
Compound: Nc1cc(F)c(S(=O)(=O)N2CCC(O)CC2)cc1C(=O)Nc1ccc(C(F)(F)F)c(Cl)c1
CC50 at 120 h [2]: 8.7 µM

EC50 (Hepatitis B virus [1]): > 3.3 µM
Compound: Nc1cc(F)c(S(=O)(=O)N2CCC(O)CC2)cc1C(=O)Nc1ccc(Cl)c(C(F)(F)F)c1
CC50 at 120 h [2]: 17.8 µM

EC50 (Hepatitis B virus [1]): 0.83 µM
Compound: Nc1cc(F)c(S(=O)(=O)N2CCC(O)CC2)cc1C(=O)Nc1cccc(F)c1
CC50 at 120 h [2]: 29.3 µM | selectivity ratio [3]: 35.3
